Results reported in ChEMBL document CHEMBL1149150, “Novel 3-oxa lipoxin A4 analogues with enhanced chemical and metabolic stability have anti-inflammatory activity in vivo” (J Med Chem, 2004).

Assays:
[1] = Half life period of compound was determined at a dose of 3 mg/kg by intravenous administration; format: ADME, organism-based; design: dose 3 mg/kg, route intravenous; conditions: rat, in vivo
Procedure, shortened: (§1)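 Rats, n = 3 per route, dosed by iv injection at 3 mg/kg or oral gavage at 5 mg/kg. Plasma analysed by LC/MS–MS with LXA₄ as internal standard on a C18 column (10–80% gradient over 2 min). For methyl ester dosing, the plasma acid formed by hydrolysis was the analyte quantified. Outputs: T1/2, clearance, AUCall, Cmax, Tmax, F.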

[2] = Area under curve after intravenous administration at 3 mg/kg; format: ADME, organism-based; design: dose 3 mg/kg, route intravenous; conditions: rat, in vivo; procedure, shortened: as §1
[3] = Half life period of compound was determined after peroral administration; format: ADME, organism-based; conditions: rat, in vivo, po; procedure, shortened: as §1
[4] = Bioavailability of compound in dog was determined after peroral administration; format: ADME, organism-based, Canis lupus familiaris; conditions: in vivo, po
Procedure, shortened: (§2)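 Dogs dosed iv at 2 mg/kg or orally at 2 mg/kg. Plasma parameters derived were half-life, Cmax, Tmax and oral bioavailability (F).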

Mus sp. = assay: (§3) Inhibition of the edema formation by compound was determined in mice; format: functional, organism-based
Procedure, shortened: (§4)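 Mice given ionophore on the ear with topical coapplication of compound at 100, 300 and 600 µg/cm², vehicle and ionophore controls alongside. Euthanized at 24 h. Ear weight taken as edema. Peroxidase (granulocytes) and elastase (neutrophils) activities measured in ear homogenates. N = 8–10 mice per group, mean ± SEM.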

[5] = F value of compound in rats was determined after peroral administration; format: ADME, organism-based; conditions: rat, in vivo, po; procedure, shortened: as §1
[6] = Tmax was measured in rats after peroral administration at 5 mg/kg; format: ADME, organism-based; design: dose 5 mg/kg, route oral; conditions: rat, in vivo, po; procedure, shortened: as §1
[7] = Half life period of compound was determined after intravenous administration at 2 mg/kg; format: ADME, organism-based, Canis lupus familiaris; design: dose 2 mg/kg, route intravenous; conditions: dog, in vivo; procedure, shortened: as §2
Rattus norvegicus = assay: Compound clearance in rats was measured after intravenous administration at 3 mg/kg; format: ADME, organism-based; design: dose 3 mg/kg, route intravenous; conditions: in vivo; procedure, shortened: as §1
[8] = Half life period of compound was determined after peroral administration at 2 mg/kg; format: ADME, organism-based, Canis lupus familiaris; design: dose 2 mg/kg, route oral; conditions: dog, in vivo, po; procedure, shortened: as §2
[9] = Oral bioavailability in rat; format: ADME, organism-based; conditions: in vivo; procedure, shortened: as §1
Mus musculus = assay: as §3; format: functional, organism-based; procedure, shortened: as §4
[10] = Bioavailability value of compound in rats was determined after peroral administration; format: ADME, organism-based; conditions: rat, in vivo, po; procedure, shortened: as §1

| half-life [1] | AUC [2] | half-life [3] | bioavailability [4] | bioavailability [5] | Tmax [6] | half-life [7] | Cl (Rattus norvegicus) | half-life [8] | bioavailability [9] | IC50 (Mus musculus) | bioavailability [10] | SMILES | ED50 (Mus sp.) |
| --- | --- | --- | --- | --- | --- | --- | --- | --- | --- | --- | --- | --- | --- |
| 2.3 h | 7000 ng·h/mL | 2.2 h | 40% | 14% | 1.3 h | 2.7 h | 7 mL/min/kg | 3.2 h | – | – | – | O=C(O)COC[C@H](O)[C@H](O)/C=C/C=C/C#C/C=C/[C@H](O)COc1ccc(F)cc1 | < 300 µg/cm² |
| 0.1 h | 900 ng·h/mL | 1.8 h | – | – | 0.5 h | – | 58 mL/min/kg | – | 28% | – | – | O=C(O)CCC[C@H](O)[C@H](O)/C=C/C=C/C#C/C=C/[C@@H](O)COc1ccc(F)cc1 | – |
| 1.3 h | 1000 ng·h/mL | 1.1 h | – | – | 0.5 h | – | 50 mL/min/kg | – | 4% | < 300 ug cm**-2 | – | O=C(O)COC[C@H](O)[C@H](O)/C=C/C=C/C=C/C=C/[C@H](O)COc1ccc(F)cc1 | – |
| 0.3 h | 1000 ng·h/mL | 0.5 h | – | – | 0.5 h | – | 51 mL/min/kg | – | 12% | – | – | COC(=O)CCCC(O)C(O)/C=C/C=C/C=C/C=C/[C@H](O)COc1ccc(F)cc1 (single isomer, unassigned) | – |
| 0.2 h | 1800 ng·h/mL | 1.1 h | – | – | 1 h | – | 28 mL/min/kg | – | – | – | 13% | O=C(O)CCCC(O)C(O)/C=C/C=C/C=C/C=C/[C@H](O)COc1ccc(F)cc1 (single isomer, unassigned) | – |
